Assay outcomes (PubChem)
Most compounds without a hit are left out; they make up all but 2.4% or so of the library.
NPY-Y1 antag – antagonists of human neuropeptide Y receptor Y1; 1% of 200,000 active; HEK293-CNG Y1 cells, membrane potential fluorescence; NPY at EC95, then isoproterenol; AID 1040; inhibition, % at 3.6 µM;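 active = inhibition above the campaign mean inhibition of all tested compounds plus 3 SD, cut at about 20% in these data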;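 note: 0% = DMSO wells given NPY plus isoproterenol and 100% = isoproterenol alone without NPY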
Target sequence (P25929 whole entry, looked up): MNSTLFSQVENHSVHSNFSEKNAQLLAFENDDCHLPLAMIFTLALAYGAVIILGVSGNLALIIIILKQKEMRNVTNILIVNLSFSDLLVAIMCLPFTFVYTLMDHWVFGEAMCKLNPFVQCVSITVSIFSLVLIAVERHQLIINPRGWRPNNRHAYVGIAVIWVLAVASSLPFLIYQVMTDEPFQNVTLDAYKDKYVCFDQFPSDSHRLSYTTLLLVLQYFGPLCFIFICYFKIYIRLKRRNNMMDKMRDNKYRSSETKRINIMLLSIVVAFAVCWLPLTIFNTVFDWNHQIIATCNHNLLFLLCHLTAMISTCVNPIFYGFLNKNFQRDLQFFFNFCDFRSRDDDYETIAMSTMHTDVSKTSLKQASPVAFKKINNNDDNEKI
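Test system: HEK293 cells co-expressing NPY Y1 receptor and cyclic-nucleotide gated channel; Also added: NPY (25 nM), isoproterenol (1 µM), Ro 20-1724 (25 µM); Compound dosing: one concentration, 3.6 µM, in 0.4% DMSO; Timing: dye 3 h, compound 60 min room temperature, stimulation 45 min; Technique: Membrane-potential fluorescent dye readout.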
NPY2 pot ag – human NPY-Y2 potentiation or agonism, primary screen; P49146; activation, % at 3.6 µM; AID 1359; 0.45% of 220,000 active; cells expressing NPY-Y2, potentiator/agonist read-out; in the data active = activation above about 27%;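 note: cells stimulated with NPY near EC25 plus isoproterenol at EC100; 0% = vehicle plus submaximal agonist and 100% = vehicle plus saturating agonist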
S1P4 antagonist – antagonists of human S1P4 receptor; S1P4-expressing cells, antagonist mode, reporter read-out; inhibition, % at 4.98 µM; 0.26% of 220,000 active; in the data active = inhibition above about 29%;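 note: 0% = wells stimulated with agonist and 100% = vehicle wells without agonist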
NPY-Y1 PAM-ag – potentiators or agonists of human neuropeptide Y receptor Y1; NPY-Y1 expressing cells, potentiator/agonist activation; activation, % at 3.6 µM; 0.37% of 220,000 active; in the data active = activation above about 33%, passing the limit was not always enough;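 note: cells stimulated with NPY at EC10 then isoproterenol at EC100; 0% = low agonist plus stimulus and 100% = saturating agonist plus stimulus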
NPY-Y2 antag – blocks the human neuropeptide Y Y2 receptor; P49146; NPY-Y2 expressing cells, antagonist mode; inhibition, % at 2.7 µM; 0.99% of 140,000 active; in the data active = inhibition above about 17%;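 note: 0% = vehicle with agonist challenge and 100% = reference antagonist with challenge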
S1P4 agonist – agonists of human S1P4 receptor; S1P4-expressing cell line, agonist reporter assay; activation, % at 4.98 µM; 0.35% of 220,000 active; in the data active = activation above about 11%;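 note: 0% = DMSO vehicle and 100% = reference agonist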
An asterisk follows results filed as active; · = no result shown.

SMILES	NPY-Y1 antag	NPY2 pot ag	S1P4 antagonist	NPY-Y1 PAM-ag	NPY-Y2 antag	S1P4 agonist
CCN(CC)CCNC(=O)c1cccc(NC(=O)C(=O)c2ccccc2NC(C)=O)c1	-1	5	5	5	·	-1
Cc1cccc(NS(=O)(=O)c2cccc3nonc23)c1	-5	6	-19	19	·	0
COc1cc(OC)c(N(C)S(=O)(=O)c2cccc(C(=O)Nc3nnc(C4CC4)s3)c2)cc1Cl	·	56*	-12	71*	·	0
COc1ccc2[nH]c(C(=O)Nc3ccc4c(c3)OCO4)cc2c1	·	-10	-2	6	·	0
COC(=O)COc1ccc2c(-c3ccc(OC)cc3)cc(=O)oc2c1	2	98*	-5	98*	5	1
O=C(Nc1cccc(-c2nc3cccnc3s2)c1)C1c2ccccc2Oc2ccccc21	0	13	7	-7	0	2
Oc1ccc(Br)cc1C=Nc1ccc2c3c(cccc13)CC2	5	4	2	-6	0	0
O=S(=O)(CC(O)CS(=O)(=O)c1ccc(Cl)cc1)c1ccccc1 (centres undefined)	·	-5	1	-11	·	3
CC(Oc1ccc(Cl)cc1)c1ccnn1S(=O)(=O)c1ccc(Cl)cc1 (centres undefined)	21*	-20	-34	-9	22*	-3
CCSc1nnc(NC(=O)NC(CC)(C(F)(F)F)C(F)(F)F)s1	1	23	-6	47*	0	2
C=CCn1c(O)c(N=NC(=O)c2cccnc2)c2cc(Br)ccc21	·	23	1	7	·	-1
CSCCC1NC(=O)N(CC(=O)Nc2ccc(-c3ccccc3)cc2)C1=O (centres undefined)	·	12	-10	16	·	0
CC(=O)c1ccc(NC(=O)C(C)n2c3ccccc3c3nc(=O)cc(C)n32)cc1 (centres undefined)	·	2	2	-9	·	-2
O=C(Nc1ccc(Cl)cc1C(=O)Nc1ccc(Br)cn1)c1ccco1	21*	-28	-12	-91	31*	2
O=S(=O)(CCN1CCSCC1)c1ccccc1	·	5	10	-23	·	0
O=c1[nH]c2cc(Cl)c([N+](=O)[O-])nc2[nH]1	22*	-15	-2	-61	18*	-1
CC(C)(C)c1ccc(Oc2ncccc2NC(=O)c2cccs2)cc1	·	-38	-2	-29	·	0
NC(=O)c1cccc(CC(=O)c2ccccc2)c1	·	2	5	-5	·	1
CCOC(=O)c1cnc2ccc(OCC)cc2c1N1CCN(c2ccccc2)CC1	29*	-29	-1	-36	17*	0
CCS(=O)(=O)N1Cc2ccccc2CC1C(=O)Nc1nc2ccc(C)cc2s1 (centres undefined)	-9	31*	-29	46*	-4	0
CC(C)c1ccc(CN(C(=O)/C=C/c2ccco2)C2CCS(=O)(=O)C2)cc1 (centres undefined)	·	12	-9	14	·	0
COc1ccc(C(NC(=O)c2c(F)c(F)c(F)c(F)c2F)c2ccccc2)cc1 (centres undefined)	-4	35*	-1	63*	6	-1
CC(=O)Nc1nc(-c2ccc3c(c2)CCN3S(C)(=O)=O)cs1	5	10	1	-9	·	2
O=C(/C=C/c1ccc(Cl)cc1)N1CCN(c2ccc(Cl)cc2[N+](=O)[O-])CC1	21*	-4	-8	-15	8	0
O=C(/C(=C\c1ccccc1)c1nc2ccccc2[nH]1)c1ccc(Cl)cc1	-2	11	-7	-22	1	1
Cc1cccc(OCc2nc(C#N)c(N3CCCC3)o2)c1	·	-22	1	-9	·	0
O=C(N/N=C/c1ccccc1)c1sccc1OCc1ccc(F)cc1	1	-19	-11	-12	20*	-3
CC1CCC(C(C)C)C(OCC(O)CN2CCOCC2)C1 (centres undefined)	-7	76*	-4	74*	4	-2
O=C(c1cc2c(s1)-c1ccccc1OC2)N1CCCC1	4	31*	-9	42*	4	-5
